# The source made the active and inactive calls. The rule behind the calls is not given here.
# Assays:
# SK-OV-3 = assay: Antiproliferative activity against human SKOV3 cells after 48 hrs; format: functional, cell-based
# Method in brief: (§1)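 Cells seeded at 15,000/well and incubated overnight at 37 °C, then switched to medium containing compound in µg/mL concentrations. Incubation was 48 h at 37 °C, 5% CO2, then 2 h with WST-type TetraColor One. A450 gave % viability, reported as % inhibition of proliferation, mean of four replicates.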
# OVSAHO = assay: Antiproliferative activity against human OVSAHO cells after 48 hrs; format: functional, cell-based; method in brief: as §1
# LM8 = assay: Antiproliferative activity against mouse LM8 cells after 48 hrs; format: functional, cell-based; method in brief: as §1
# LM8G7 [1] = assay: Antiproliferative activity against mouse LM8G7 cells after 48 hrs; format: functional, cell-based; method in brief: as §1
# [2] = (§2) Antiproliferative activity against VEGF expressing mouse LM8G7 cells assessed as cell index every 10 mins by RT-CES method; format: functional, cell-based
# Method in brief: (§3)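 LM8G7 seeded at 10,000 cells/well on electronic-sensing e-plates; about 24 h later, in log phase, medium with various compound concentrations or DMSO control was added. Impedance cell index was recorded every 10 min and plotted against time. IC50 was obtained by non-linear regression of concentration–response curves.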
# LM8G7 [3] = assay: as §2; format: functional, cell-based; method in brief: as §3
# Endothelial cell = assay: Antiangiogenic activity in mouse endothelial cells assessed as inhibition of tube formation at 50 uM after 18 hrs by microscopic analysis in presence of VEGF; format: functional, cell-based
# Method in brief: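 UV♀2 mouse endothelial cells, 100 µL suspension at 4 × 10⁵ cells/mL, seeded onto Matrigel solidified 30 min at 37 °C, with or without compound (50 µM) and VEGF (2 ng/mL); DMSO 0.1% vehicle. After 18 h, reorganization of the sub-confluent monolayer into capillary-like tubes in 3-D Matrigel was photographed by light microscopy.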
# [4] = Inhibition of VEGF secretion in mouse LM8G7 cells at 56 uM after 48 hrs by immunoassay; format: functional; details: LM8G7, 48 h
# Method in brief: (§4)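 LM8G7 (1 × 10⁶ cells/well) in 6-well plates were incubated 24 h, then given serum-free medium with compound at 56, 102 or 204 µM for 48 h at 37 °C. Supernatant was centrifuged 5000 rpm, 5 min, 4 °C and protein measured by BCA. Mouse VEGF was quantified by sandwich ELISA against a recombinant VEGF standard (HRP detection, A450).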
# [5] = Inhibition of VEGF secretion in mouse LM8G7 cells at 102 uM after 48 hrs by immunoassay; format: functional; details: LM8G7, 48 h; method in brief: as §4
# [6] = Inhibition of VEGF secretion in mouse LM8G7 cells at 204 uM after 48 hrs by immunoassay; format: functional; details: LM8G7, 48 h; method in brief: as §4
Compound,Activity (SK-OV-3),Activity (OVSAHO),Activity (LM8),Activity (LM8G7 [1]),IC50 [2] [µM],Activity (LM8G7 [3]),inhibition (Endothelial cell),inhibition at 56 µM [4] [%],inhibition at 102 µM [5] [%],inhibition at 204 µM [6] [%]
CS(=O)(=O)c1ccc(CN2C(=O)NC3(CC4CCC(C3)N4Cc3ccc(F)c(F)c3)C2=O)cc1 (stereo unspecified),Active,Active,Active,Active,13,Dose-dependent effect,Active,23.8,46.7,63.9
CS(=O)(=O)c1ccc(CN2C(=O)NC3(CC4CCC(C3)N4Cc3cccc(F)c3)C2=O)cc1 (stereo unspecified),Active,Active,Active,Active,102,Dose-dependent effect,,,,

# Source: ChEMBL document CHEMBL1155263, “Anti-tumor and anti-angiogenic activity of novel hydantoin derivatives: Inhibition of VEGF secretion in liver metastatic osteosarcoma cells” (Bioorg Med Chem, 2009)
